# Reference: ChEMBL document CHEMBL1143359, “Synthesis and in vitro anti-proliferative activity of beta-elemene monosubstituted derivatives in HeLa cells mediated through arrest of cell cycle at the G1 phase” (Bioorg Med Chem, 2009)
# Active and inactive are the calls of the source. No cut-off for these calls is given here.
# Legend:
# Type in all cases: functional, cell-based
# HeLa [1] = assay: Antiproliferative activity against human HeLa cells after 24 hrs by WST-1 assay
# Outline: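 HeLa cells grown in RPMI 1640 with 10% inactivated FBS, penicillin, streptomycin and L-glutamine at 37 °C under 5% CO2. They were trypsinized, seeded at 5 × 10³ cells/well, and left 12 h. Compounds were added at five concentrations for 24 h. WST-1 was added and absorbance read at 450 nm. IC50 was calculated from absorbance.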
# HeLa [2] = assay: Cell cycle arrest in human HeLa cells assessed as increase in G1 phase cells after 24 hrs by flow cytometry using propidium iodide staining
# Outline: (§1)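 After 24 h drug exposure at 37 °C, HeLa cells were trypsinized. About 1 × 10⁶ cells were washed twice in cold PBS and fixed overnight in chilled 75% methanol at −20 °C. DNA content was measured by propidium iodide flow cytometry, and the percentage of cells in each cycle phase was calculated. Untreated cultures served as controls.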
# HeLa [3] = assay: Cell cycle arrest in human HeLa cells assessed as decrease in S phase cells after 24 hrs by flow cytometry using propidium iodide staining; outline: as §1
# HeLa [4] = assay: Decrease in Rb protein expression in human HeLa cells after 24 hrs by Western blotting
# Outline: (§2)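 HeLa cells were treated 24 h, trypsinized, washed in ice-cold PBS and lysed on ice in RIPA with PMSF. Lysates were clarified at 12,000 rpm, 4 °C, 15 min, and protein was measured by Bradford. Extracts ran on 12% SDS–PAGE onto PVDF, with milk/Tween blocking for 2 h. Rabbit anti-cyclin D1 and anti-Rb (1:100) and biotinylated anti-rabbit (1:400) were each applied 1 h at 37 °C, with ABC detection. β-actin was the loading control.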
# HeLa [5] = assay: Decrease in Rb phosphorylation in human HeLa cells after 24 hrs by Western blotting; outline: as §2
# HeLa [6] = assay: Cell cycle arrest in human HeLa cells assessed as decrease in G2-M phase cells after 24 hrs by flow cytometry using propidium iodide staining; outline: as §1
# HeLa [7] = assay: Decrease in CyclinD1 protein expression in human HeLa cells after 24 hrs by Western blotting; outline: as §2
Compound,IC50 (HeLa [1]),Activity (HeLa [2]),other results
C=C[C@]1(C)CC[C@@H](C(=C)C)C[C@H]1C(=C)C,236 µM,Active,–
C=C[C@]1(C)CC[C@@H](C(=C)CNC2CCCCCCC2)C[C@H]1C(=C)C,5.9 µM,Active,–
C=C[C@]1(C)CC[C@@H](C(=C)COC)C[C@H]1C(=C)C,212 µM,Active,–
C=C[C@]1(C)CC[C@@H](C(=C)CNC(C)(C)C)C[C@H]1C(=C)C,25.4 µM,Active,–
C=C[C@]1(C)CC[C@@H](C(=C)COCC)C[C@H]1C(=C)C,106 µM,Active,–
C=C[C@]1(C)CC[C@@H](C(=C)Cn2ccnc2)C[C@H]1C(=C)C,15.7 µM,Active,–
C=C[C@]1(C)CC[C@@H](C(=C)CNC(C)C)C[C@H]1C(=C)C,0.04 µM,Active,–
C=C[C@]1(C)CC[C@@H](C(=C)COCCCC)C[C@H]1C(=C)C,266 µM,Active,–
C=C[C@]1(C)CC[C@@H](C(=C)COCCOC)C[C@H]1C(=C)C,238 µM,Active,–

# Further lines, with some results ahead:
IC50 (HeLa [1]),Compound,Activity (HeLa [2]),other results
3.39 µM,C=C[C@]1(C)CC[C@@H](C(=C)CNC2CCCCC2)C[C@H]1C(=C)C,Active,–
0.52 µM,C=C[C@]1(C)CC[C@@H](C(=C)CNC2CCCC2)C[C@H]1C(=C)C,Active,–
10.8 µM,C=C[C@]1(C)CC[C@@H](C(=C)CNCCCC)C[C@H]1C(=C)C,Active,Activity (HeLa [3]): Active; Activity (HeLa [4]): inactive; Activity (HeLa [5]): Active; Activity (HeLa [6]): Active; Activity (HeLa [7]): Active
14.3 µM,C=C[C@]1(C)CC[C@@H](C(=C)CN(CC)CC)C[C@H]1C(=C)C,Active,–
